Calls of active or inactive are those of the source. The rule behind the calls is not given here.
What was measured:
[1] = system: IMR-32; assay: Cytotoxicity against human IMR32 cells assessed as cell viability after 48 hrs by MTT assay; format: functional, cell-based
Procedure, shortened: (§1)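 MTT viability assay in neuroblastoma lines (IMR-32, SK-N-SH, NB-39) and normal cells (NHDF, HUVEC). Cells were exposed to the indicated concentrations of compound or DMSO vehicle for 48 h. Survival is expressed relative to the vehicle control as mean ± SEM, n = 3.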

[2] = system: NB39; assay: Cytotoxicity against human NB39 cells assessed as cell viability after 48 hrs by MTT assay; format: functional, cell-based; procedure, shortened: as §1
[3] = system: HUVEC; assay: Cytotoxicity against human HUVEC cells assessed as cell viability after 48 hrs by MTT assay; format: cell-based; procedure, shortened: as §1
[4] = system: SK-N-SH; assay: Cytotoxicity against human SK-N-SH cells assessed as cell viability after 48 hrs by MTT assay; format: functional, cell-based; procedure, shortened: as §1
[5] = system: IMR-32; assay: Cytotoxicity against human IMR32 cells assessed as cell viability up to 40 uM after 48 hrs by MTT assay; format: functional, cell-based; procedure, shortened: as §1
[6] = system: NB39; assay: Cytotoxicity against human NB39 cells assessed as cell viability up to 40 uM after 48 hrs by MTT assay; format: functional, cell-based; procedure, shortened: as §1
[7] = system: NHDF; assay: (§2) Cytotoxicity against human NHDF cells assessed as cell viability up to 40 uM after 48 hrs by MTT assay; format: cell-based; details: nhdf, 48 h; procedure, shortened: as §1
[8] = system: HUVEC; assay: (§3) Cytotoxicity against human HUVEC cells assessed as cell viability up to 40 uM after 48 hrs by MTT assay; format: cell-based; details: huvec, 48 h; procedure, shortened: as §1
[9] = system: SK-N-SH; assay: Cytotoxicity against human SK-N-SH cells assessed as cell viability up to 40 uM after 48 hrs by MTT assay; format: functional, cell-based; procedure, shortened: as §1
[10] = system: IMR-32; assay: Induction of apoptosis in human IMR32 cells assessed as cellular shrinkage at 1 x 10^-6 to 1 x 10^-4 M after 24 hrs using Hoechst 33342 staining by fluorescent microscopic analysis; format: functional, cell-based
Procedure, shortened: (§4)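 IMR-32 cells were exposed to compound (1 × 10⁻⁶–1 × 10⁻⁴ M) or cisplatin (1 × 10⁻⁴ M) for 24 h, then stained with Hoechst 33342. Phase-contrast and fluorescence microscopy were used to assess nuclear morphology (shrinkage, chromatin condensation, fragmented nuclei).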

[11] = system: IMR-32; assay: Induction of apoptosis human IMR32 cells assessed as increase in early apoptotic cells at 100 uM after 48 hrs using annexin V-propidium iodide staining by flow cytometry; format: functional, cell-based
Procedure, shortened: (§5)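 IMR-32 cells were treated with compound at 100 μM or DMSO vehicle for 48 h; untreated cells served as the normal group. Cells were double-stained with Annexin V-Alexa Fluor 488 and propidium iodide and analysed by flow cytometry. Early apoptosis was read as Annexin+/PI− and late apoptosis as Annexin+/PI+. Groups were compared with one-way ANOVA and Bonferroni post hoc test versus vehicle.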

[12] = system: IMR-32; assay: Cytotoxicity against human IMR32 cells assessed as cell survival at 100 uM; format: functional; details: read-out: Activity; procedure, shortened: as §1
[13] = Cytotoxicity against human NHDF cells assessed as cell survival at 100 uM; format: cell-based; details: read-out: Activity; procedure, shortened: as §1
[14] = system: IMR-32; assay: Induction of apoptosis in human IMR32 cells assessed as appearance of fragmented nuclei at 1 x 10^-6 to 1 x 10^-4 M after 24 hrs using Hoechst 33342 staining by fluorescent microscopic analysis; format: functional, cell-based; procedure, shortened: as §4
[15] = system: NHDF; assay: Cytotoxicity against human NHDF cells assessed as cell viability after 48 hrs by MTT assay; format: cell-based; procedure, shortened: as §1
[16] = Cytotoxicity against human NB39 cells assessed as cell survival at 100 uM; format: functional; details: read-out: Activity; procedure, shortened: as §1
[17] = Cytotoxicity against human HUVEC cells assessed as cell survival at 100 uM; format: cell-based; details: read-out: Activity; procedure, shortened: as §1
[18] = system: IMR-32; assay: Induction of apoptosis in human IMR32 cells assessed as chromatin condensation at 1 x 10^-6 to 1 x 10^-4 M after 24 hrs using Hoechst 33342 staining by fluorescent microscopic analysis; format: functional, cell-based; procedure, shortened: as §4
[19] = system: IMR-32; assay: Induction of apoptosis human IMR32 cells assessed as increase in late apoptotic cells at 100 uM after 48 hrs using annexin V-propidium iodide staining by flow cytometry; format: functional, cell-based; procedure, shortened: as §5
[20] = system: SK-N-SH; assay: Cytotoxicity against human SK-N-SH cells assessed as cell survival at 100 uM; format: functional; details: read-out: Activity; procedure, shortened: as §1
[21] = as §2; format: cell-based; details: NHDF cells, read-out: Activity; procedure, shortened: as §1
[22] = as §3; format: cell-based; details: HUVEC cells, read-out: Activity; procedure, shortened: as §1

O=Nc1c(-c2c(O)[nH]c3ccccc23)[nH]c2ccccc12 [INDIRUBIN-3-MONOXIME]
Activity [1]: Active | Activity [2]: Active | Activity [3]: Non-toxic | Activity [4]: Active

COc1ccc2c(c1)/C(=C1/Nc3ccccc3/C1=N\O)C(=O)N2
Activity [1]: Active | Activity [2]: Active | Activity [4]: Active

COc1cccc2c1NC(=O)/C2=C1\Nc2ccccc2C1=O
Activity [5]: inactive | Activity [6]: inactive | Activity [7]: Non-toxic | Activity [8]: Non-toxic | Activity [9]: inactive

Cc1ccc2c(c1)C(=O)C(c1c(O)[nH]c3ccccc13)=N2
Activity [5]: inactive | Activity [6]: inactive | Activity [7]: Non-toxic | Activity [8]: Non-toxic | Activity [9]: inactive

COc1ccc2c(c1)C(=O)C(c1c(O)[nH]c3ccccc13)=N2
Activity [10]: Active | Activity [11]: Active | viability at 100 µM [12]: 10% | Activity [1]: Active | viability at 100 µM [13]: 80% | Activity [14]: Active | Activity [2]: Active | Activity [15]: Non-toxic | viability at 100 µM [16]: 10% | viability at 100 µM [17]: 40% | Activity [18]: Active | Activity [3]: Non-toxic | Activity [19]: Active | Activity [4]: Active | viability at 100 µM [20]: 10%

O=C1C(c2c(O)[nH]c3ccc(Br)cc23)=Nc2ccccc21
Activity [1]: inactive | Activity [2]: inactive | Activity [15]: Non-toxic | Activity [3]: Non-toxic | Activity [4]: inactive

CCc1ccc2c(c1)C(=O)/C(=C1/C(=O)Nc3ccccc31)N2
Activity [5]: inactive | Activity [6]: inactive | Activity [7]: Non-toxic | Activity [8]: Non-toxic | Activity [9]: inactive

O=C1C(c2c(O)[nH]c3cc(Br)ccc23)=Nc2ccccc21
Activity [1]: inactive | Activity [2]: inactive | Activity [15]: Non-toxic | Activity [3]: Non-toxic | Activity [4]: inactive

COc1ccc2[nH]c(O)c(C3=Nc4ccccc4C3=O)c2c1
Activity [1]: Active | Activity [2]: Active | Activity [15]: Toxic | Activity [3]: Toxic | Activity [4]: Active

O=C1C(c2c(O)[nH]c3c(Br)cccc23)=Nc2ccccc21
Activity [1]: inactive | Activity [2]: inactive | Activity [15]: Non-toxic | Activity [3]: Non-toxic | Activity [4]: inactive

COc1cccc2c1NC(=O)/C2=C1\Nc2ccccc2\C1=N/O
Activity [1]: Active | Activity [2]: Active | Activity [4]: Active

COc1ccc2c(c1)C(=N\O)/C(=C1/C(=O)Nc3ccccc31)N2
Activity [1]: inactive | Activity [2]: inactive | Activity [15]: Non-toxic | Activity [3]: Non-toxic | Activity [4]: inactive

O=C1C(c2c(O)[nH]c3ccccc23)=Nc2ccc(Br)cc21
Activity [1]: inactive | Activity [2]: inactive | Activity [15]: Non-toxic | Activity [3]: Non-toxic | Activity [4]: inactive

O=C1C(c2c(O)[nH]c3ccccc23)=Nc2cc(Br)ccc21
Activity [1]: inactive | Activity [2]: inactive | Activity [15]: Non-toxic | Activity [3]: Non-toxic | Activity [4]: inactive

COc1ccc2c(c1)NC(=O)/C2=C1\Nc2ccccc2C1=O
Activity [5]: inactive | Activity [6]: inactive | Activity [7]: Non-toxic | Activity [8]: Non-toxic | Activity [9]: inactive

COc1ccc2c(c1)NC(=O)/C2=C1\Nc2ccccc2\C1=N/O
Activity [1]: Active | Activity [2]: Active | Activity [15]: Non-toxic | Activity [3]: Non-toxic | Activity [4]: Active

O=C1Nc2ccccc2/C1=C1/Nc2ccccc2C1=O [INDIRUBIN]
Activity [5]: inactive | Activity [6]: inactive | Activity [7]: Non-toxic | Activity [8]: Non-toxic | Activity [9]: inactive

O=C1Nc2cc(Br)ccc2/C1=C1/Nc2ccccc2/C1=N\O
Activity [1]: Active | Activity [2]: Active | Activity [4]: Active

COc1ccc2c(c1)N/C(=C1\C(=O)Nc3ccccc31)C2=O
Activity [1]: Active | Activity [2]: Active | viability at 48 h [21]: 82% | viability at 48 h [22]: 60% | Activity [4]: Active

Source: ChEMBL document CHEMBL1828596, “Synthesis of methoxy- and bromo-substituted indirubins and their activities on apoptosis induction in human neuroblastoma cells” (Bioorg Med Chem Lett, 2011)
